Here are results for 14 molecules from ChEMBL document CHEMBL1124339, “Conformationally restricted analogues of atriopeptin(103-125)amide” (J Med Chem, 1989).

Positions of bridges follow the written chain, without caps; N, C: chain ends. Non-standard residues stand in square brackets, D forms with d. Residues, ends and D or L forms follow the SMILES beside them. *: point of attachment. hCys = N[C@@H](CCS)C(=O)O; Acm = CC(=O)NC*

One experiment is filed under the species Oryctolagus cuniculus. The experiment can be described thus: Relative binding potency towards vasorelaxant binding site compared to AP(103-126). The method in brief:
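Varied unlabeled peptide concentrations; started by adding membranes; 30 min at 25 °C. Filtration with ice-cold buffer, then gamma counting. Nonspecific binding measured with 10^-6 M unlabeled reference peptide. Specific binding fitted by nonlinear least squares.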
The molecule `CC[C@H](C)[C@H]1NC(=O)[C@H](CCCN=C(N)N)NC(=O)[C@H](CC(=O)O)NC(=O)[C@@H]([C@@H](C)CC)NC(=O)[C@H](CCCN=C(N)N)NC(=O)[C@H](CSCNC(C)=O)NC(=O)CNC(=O)[C@@H](Cc2ccccc2)NC(=O)[C@H](NC(=O)[C@H](CO)NC(=O)[C@@H](N)CO)CSSC[C@H](C(=O)N[C@@H](CC(N)=O)C(=O)N[C@@H](CO)C(=O)N[C@@H](Cc2ccccc2)C(=O)N[C@@H](CCCN=C(N)N)C(N)=O)NC(=O)CNC(=O)[C@@H](CC(C)C)NC(=O)CNC(=O)[C@H](CSCNC(C)=O)NC(=O)[C@H](CCC(N)=O)NC(=O)[C@@H](C)NC(=O)CNC1=O` registered a Relative potency of 0.48.

A further experiment has as its system Atrial natriuretic peptide receptor 3 (Oryctolagus cuniculus). In words: Relative binding potency towards non-vasorelaxant binding site compared to AP(103-126).
`CC[C@H](C)[C@H]1NC(=O)[C@H](CCCN=C(N)N)NC(=O)[C@H](CC(=O)O)NC(=O)[C@@H]([C@@H](C)CC)NC(=O)[C@H](CCCN=C(N)N)NC(=O)[C@H](CSCNC(C)=O)NC(=O)CNC(=O)[C@@H](Cc2ccccc2)NC(=O)[C@H](NC(=O)[C@H](CO)NC(=O)[C@@H](N)CO)CSSC[C@H](C(=O)N[C@@H](CC(N)=O)C(=O)N[C@@H](CO)C(=O)N[C@@H](Cc2ccccc2)C(=O)N[C@@H](CCCN=C(N)N)C(N)=O)NC(=O)CNC(=O)[C@@H](CC(C)C)NC(=O)CNC(=O)[C@H](CSCNC(C)=O)NC(=O)[C@H](CCC(N)=O)NC(=O)[C@@H](C)NC(=O)CNC1=O` showed a Relative potency of 0.48.

Test system in the next experiment: not listed separately
The experiment can be described thus: Vasorelaxant activity in norepinephrine-contracted rabbit aortic rings, compared to AP(103-126). Format: functional, Oryctolagus cuniculus, Aorta.
On to `CC[C@H](C)[C@H](NC(=O)[C@H](CC/N=C(/N)NO)NC(=O)[C@H](CC(=O)O)NC(=O)[C@@H](NC(=O)[C@H](CCN=C(N)N)NC(=O)[C@H](CSCNC(C)=O)NC(=O)CNC(=O)[C@H](Cc1ccccc1)NC(=O)[C@H](CSCNC(C)=O)NC(=O)[C@H](CO)NC(=O)[C@@H](N)CO)[C@@H](C)CC)C(=O)NCC(=O)N[C@@H](C)C(=O)N[C@@H](CCC(N)=O)C(=O)C1SSC[C@@H](C(=O)N[C@@H](CC(N)=O)C(=O)CN[C@@H](CO)C(=O)N[C@@H](Cc2ccccc2)C(=O)N[C@@H](CCCN=C(N)N)C(N)=O)NC(=O)CNC(=O)[C@H](CC(C)C)NC(=O)CNC(=O)[C@H]1N` (stereo in doubt; 9b), for which the Relative potency stood at 0.013.
Regarding `CC[C@H](C)[C@@H]1NC(=O)[C@H](CCCN=C(N)N)NC(=O)[C@H](CC(=O)O)NC(=O)[C@H]([C@@H](C)CC)NC(=O)[C@H](CCCN=C(N)N)NC(=O)[C@@H](CSCNC(C)=O)NC(=O)CNC(=O)[C@H](Cc2ccccc2)NC(=O)[C@@H](NC(=O)[C@H](CO)NC(=O)[C@@H](N)CO)CSSC[C@@H](C(=O)N[C@@H](CC(N)=O)C(=O)N[C@@H](CO)C(=O)N[C@@H](Cc2ccccc2)C(=O)N[C@@H](CCCN=C(N)N)C(N)=O)NC(=O)CNC(=O)[C@H](CC(C)C)NC(=O)CNC(=O)[C@@H](CSCNC(C)=O)NC(=O)[C@H](CCC(N)=O)NC(=O)[C@H](C)NC(=O)CNC1=O`, the Relative potency is listed as 0.044.
Same read-out and setting: under `CC[C@H](C)[C@@H]1NC(=O)[C@H](CCCN=C(N)N)NC(=O)[C@H](CC(=O)O)NC(=O)[C@H]([C@@H](C)CC)NC(=O)[C@H](CCCN=C(N)N)NC(=O)[C@H](CSCNC(C)=O)NC(=O)CNC(=O)[C@H](Cc2ccccc2)NC(=O)[C@@H](NC(=O)[C@H](CO)NC(=O)[C@@H](N)CO)CSSC[C@@H](C(=O)N[C@@H](CC(N)=O)C(=O)N[C@@H](CO)C(=O)N[C@@H](Cc2ccccc2)C(=O)N[C@@H](CCCN=C(N)N)C(N)=O)NC(=O)CNC(=O)[C@H](CC(C)C)NC(=O)CNC(=O)[C@H](CO)NC(=O)[C@H](CCC(N)=O)NC(=O)[C@H](C)NC(=O)CNC1=O` stands 1.03; under `CC[C@H](C)[C@@H]1NC(=O)[C@H](CCCN=C(N)N)NC(=O)[C@H](CC(=O)O)NC(=O)[C@H]([C@@H](C)CC)NC(=O)[C@H](CCCN=C(N)N)NC(=O)[C@H]2CSSC[C@@H](NC(=O)[C@H](CCC(N)=O)NC(=O)[C@H](C)NC(=O)CNC1=O)C(=O)NCC(=O)N[C@@H](CC(C)C)C(=O)NCC(=O)N[C@H](C(=O)N[C@@H](CC(N)=O)C(=O)N[C@@H](CO)C(=O)N[C@@H](Cc1ccccc1)C(=O)N[C@@H](CCCN=C(N)N)C(N)=O)CSSC[C@H](NC(=O)[C@H](CO)NC(=O)[C@@H](N)CO)C(=O)N[C@@H](Cc1ccccc1)C(=O)NCC(=O)N2`, 0.0073; under `CC[C@H](C)[C@@H]1NC(=O)[C@H](CCCN=C(N)N)NC(=O)[C@H](CC(=O)O)NC(=O)[C@H]([C@@H](C)CC)NC(=O)[C@H](CCCN=C(N)N)NC(=O)CNC(=O)CNC(=O)[C@H](Cc2ccccc2)NC(=O)[C@@H](NC(=O)[C@H](CO)NC(=O)[C@@H](N)CO)CSSC[C@@H](C(=O)N[C@@H](CC(N)=O)C(=O)N[C@@H](CO)C(=O)N[C@@H](Cc2ccccc2)C(=O)N[C@@H](CCCN=C(N)N)C(N)=O)NC(=O)CNC(=O)[C@H](CC(C)C)NC(=O)CNC(=O)[C@H](CO)NC(=O)[C@H](CCC(N)=O)NC(=O)[C@H](C)NC(=O)CNC1=O`, 1.7.
Same read-out and setting: with `CC[C@H](C)[C@H](NC(=O)[C@H](CC/N=C(/N)NO)NC(=O)[C@H](CC(=O)O)NC(=O)[C@@H](NC(=O)[C@H](CCN=C(N)N)NC(=O)[C@H](CSCNC(C)=O)NC(=O)CNC(=O)[C@H](Cc1ccccc1)NC(=O)[C@H](CSCNC(C)=O)NC(=O)[C@H](CO)NC(=O)[C@@H](N)CO)[C@@H](C)CC)C(=O)NCC(=O)N[C@@H](C)C(=O)N[C@@H](CCC(N)=O)C(=O)C1SSC[C@@H](C(=O)N[C@@H](CC(N)=O)C(=O)CN[C@@H](CO)C(=O)N[C@@H](Cc2ccccc2)C(=O)N[C@@H](CCCN=C(N)N)C(N)=O)NC(=O)CNC(=O)[C@H](CC(C)C)NC(=O)CNC(=O)[C@H]1N` (stereo in doubt; 9a) the figure was 0.028.
The molecule `CC[C@H](C)[C@@H]1NC(=O)[C@H](CCCN=C(N)N)NC(=O)[C@H](CC(=O)O)NC(=O)[C@H]([C@@H](C)CC)NC(=O)[C@H](CCCN=C(N)N)NC(=O)[C@H](CCSCNC(C)=O)NC(=O)CNC(=O)[C@H](Cc2ccccc2)NC(=O)[C@@H](NC(=O)[C@H](CO)NC(=O)[C@@H](N)CO)CSSC[C@@H](C(=O)N[C@@H](CC(N)=O)C(=O)N[C@@H](CO)C(=O)N[C@@H](Cc2ccccc2)C(=O)N[C@@H](CCCN=C(N)N)C(N)=O)NC(=O)CNC(=O)[C@H](CC(C)C)NC(=O)CNC(=O)[C@H](CCSCNC(C)=O)NC(=O)[C@H](CCC(N)=O)NC(=O)[C@H](C)NC(=O)CNC1=O` displayed a Relative potency of 0.068.
Still for that read-out and setting: under `CC[C@H](C)[C@@H]1NC(=O)[C@H](CCCN=C(N)N)NC(=O)[C@H](CC(=O)O)NC(=O)[C@H]([C@@H](C)CC)NC(=O)[C@H](CCCN=C(N)N)NC(=O)[C@H](CCSCNC(C)=O)NC(=O)CNC(=O)[C@H](Cc2ccccc2)NC(=O)[C@@H](NC(=O)[C@H](CO)NC(=O)[C@@H](N)CO)CSSC[C@@H](C(=O)N[C@@H](CC(N)=O)C(=O)N[C@@H](CO)C(=O)N[C@@H](Cc2ccccc2)C(=O)N[C@@H](CCCN=C(N)N)C(N)=O)NC(=O)CNC(=O)[C@H](CC(C)C)NC(=O)CNC(=O)[C@H](CSCNC(C)=O)NC(=O)[C@H](CCC(N)=O)NC(=O)[C@H](C)NC(=O)CNC1=O` stands 0.24; under `CC[C@H](C)[C@@H]1NC(=O)[C@H](CCCN=C(N)N)NC(=O)[C@H](CC(=O)O)NC(=O)[C@H]([C@@H](C)CC)NC(=O)[C@H](CCCN=C(N)N)NC(=O)[C@@H]2CCSSC[C@H](NC(=O)[C@H](CCC(N)=O)NC(=O)[C@H](C)NC(=O)CNC1=O)C(=O)NCC(=O)N[C@@H](CC(C)C)C(=O)NCC(=O)N[C@H](C(=O)N[C@@H](CC(N)=O)C(=O)N[C@@H](CO)C(=O)N[C@@H](Cc1ccccc1)C(=O)N[C@@H](CCCN=C(N)N)C(N)=O)CSSC[C@H](NC(=O)[C@H](CO)NC(=O)[C@@H](N)CO)C(=O)N[C@@H](Cc1ccccc1)C(=O)NCC(=O)N2` (H-SSCFG[hCys]RIDRIGAQCGLGCNSFR-NH2; disulfide 3-19, 6-15), 0.049.
On the same count and under the same terms, under `CC[C@H](C)[C@@H]1NC(=O)[C@H](CCCN=C(N)N)NC(=O)[C@H](CC(=O)O)NC(=O)[C@H]([C@@H](C)CC)NC(=O)[C@H](CCCN=C(N)N)NC(=O)[C@@H](NC(=O)CNC(=O)[C@H](Cc2ccccc2)NC(=O)[C@H](CSCNC(C)=O)NC(=O)[C@H](CO)NC(=O)[C@@H](N)CO)CSSC[C@@H](C(=O)N[C@@H](CC(N)=O)C(=O)N[C@@H](CO)C(=O)N[C@@H](Cc2ccccc2)C(=O)N[C@@H](CCCN=C(N)N)C(N)=O)NC(=O)CNC(=O)[C@H](CC(C)C)NC(=O)CNC(=O)[C@H](CSCNC(C)=O)NC(=O)[C@H](CCC(N)=O)NC(=O)[C@H](C)NC(=O)CNC1=O` (H-SSC(Acm)FGCRIDRIGAQC(Acm)GLGCNSFR-NH2; disulfide 6-19) stands 0.0022; under `CC[C@H](C)[C@@H]1NC(=O)[C@H](CCCN=C(N)N)NC(=O)[C@H](CC(=O)O)NC(=O)[C@H]([C@@H](C)CC)NC(=O)[C@H](CCCN=C(N)N)NC(=O)[C@H](CSCNC(C)=O)NC(=O)CNC(=O)[C@H](Cc2ccccc2)NC(=O)[C@@H](NC(=O)[C@H](CO)NC(=O)[C@@H](N)CO)CSSC[C@@H](C(=O)N[C@@H](CC(N)=O)C(=O)N[C@@H](CO)C(=O)N[C@@H](Cc2ccccc2)C(=O)N[C@@H](CCCN=C(N)N)C(N)=O)NC(=O)CNC(=O)[C@H](CC(C)C)NC(=O)CNC(=O)[C@H](CSCNC(C)=O)NC(=O)[C@H](CCC(N)=O)NC(=O)[C@H](C)NC(=O)CNC1=O`, 0.43; under `CC[C@H](C)[C@@H]1NC(=O)[C@H](CCCN=C(N)N)NC(=O)[C@H](CC(=O)O)NC(=O)[C@H]([C@@H](C)CC)NC(=O)[C@H](CCCN=C(N)N)NC(=O)CNC(=O)CNC(=O)[C@H](Cc2ccccc2)NC(=O)[C@@H](NC(=O)[C@H](CO)NC(=O)[C@@H](N)CO)CSSC[C@@H](C(=O)N[C@@H](CC(N)=O)C(=O)N[C@@H](CO)C(=O)N[C@@H](Cc2ccccc2)C(=O)N[C@@H](CCCN=C(N)N)C(N)=O)NC(=O)CNC(=O)[C@H](CC(C)C)NC(=O)CNC(=O)[C@H](CSCNC(C)=O)NC(=O)[C@H](CCC(N)=O)NC(=O)[C@H](C)NC(=O)CNC1=O`, 0.21.
Same read-out and setting: under `CC[C@H](C)[C@@H]1NC(=O)[C@H](CCCN=C(N)N)NC(=O)[C@H](CC(=O)O)NC(=O)[C@H]([C@@H](C)CC)NC(=O)[C@H](CCCN=C(N)N)NC(=O)[C@H](CSCNC(C)=O)NC(=O)CNC(=O)[C@H](Cc2ccccc2)NC(=O)[C@@H](NC(=O)[C@H](CO)NC(=O)[C@@H](N)CO)CSSC[C@@H](C(=O)NCC(=O)N[C@@H](CC(C)C)C(=O)NCC(=O)N[C@@H](CSCNC(C)=O)C(=O)N[C@@H](CC(N)=O)C(=O)N[C@@H](CO)C(=O)N[C@@H](Cc2ccccc2)C(=O)N[C@@H](CCCN=C(N)N)C(N)=O)NC(=O)[C@H](CCC(N)=O)NC(=O)[C@H](C)NC(=O)CNC1=O` stands 0.042.
